Measurements: ChEMBL document CHEMBL1128369, “Haloanilino derivatives of pyrimidines, purines, and purine nucleoside analogs: synthesis and activity against human cytomegalovirus” (J Med Chem, 1995)
pIC50: −log10 of the molar value.

Legend:
[1] = tested on: HEL; assay: Inhibition of human CMV DNA synthesis in CMV-infected HEL cells.; assay type: functional, cell-based
Outline: (§1)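 Dot-blot hybridization. HEL cells in MEM + 10% FCS infected with HCMV AD169 at about 1 pfu/cell for 60–90 min. Medium replaced by 3-fold drug dilutions (4–6 concentrations, duplicate wells) or DMSO. Incubated 48–96 h at 37 °C, 5% CO2. SDS/pronase lysates spotted on nitrocellulose, hybridized with 32P-labeled cloned viral DNA probe and counted. IC50 is 50% inhibition of viral DNA.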

[2] = tested on: HEL; assay: Inhibition against DNA of uninfected HEL cells by incorporation of [3H]TdR.; assay type: functional, cell-based; settings: Homo sapiens
Outline: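 About 1/3 confluent uninfected HEL monolayers in DMEM + 10% FCS, preincubated 24 h at 37 °C. Serial compound dilutions in DMSO (or DMSO alone) added to duplicate wells with [3H]thymidine 1 μCi/mL for 24 h. Cells lysed with 0.4 M NaOH, then 5% TCA precipitate collected on filters and counted. IC50 is 50% inhibition of incorporation.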

[3] = tested on: HEL; assay: Concentration that inhibits HCMV yield by 90% relative to control cultures without drugs; assay type: functional; settings: Homo sapiens
Outline: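 HCMV AD169 infected HEL cells in 96-well plates at 0.1 pfu/cell for 30 min, washed twice, then given compound dilutions or DMSO diluent. Incubated 7 days at 37 °C. Cells scraped and sonicated. Progeny titered by end-dilution, in triplicate, 3- or 5-fold serial dilutions on fresh HEL cells, read after 14 days as the highest dilution with enumerable plaques.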

[4] = tested on: Nucleic Acid; assay: Inhibitory activity against HCMV DNA polymerase in virus infected cells; assay type: functional, cell-based, Human betaherpesvirus 5
Outline: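 HCMV DNA polymerase partially purified from HEL cells infected with AD169 (MOI 2, 3 days) by phosphocellulose and DEAE-cellulose chromatography. Assay buffer was 40 mM Tris-HCl pH 7.8 with 8 mM MgCl2, 100 mM KCl, 4 mM 2-mercaptoethanol, 0.1 mM dATP/dGTP/dCTP/[3H]dTTP and activated calf thymus DNA. Incubated 60 min at 37 °C; acid-precipitable counts measured. IC50 is the mean of duplicate experiments.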

[5] = tested on: HEL; assay: Inhibitory activity against HCMV DNA synthesis in virus infected cells; assay type: functional, cell-based; settings: Homo sapiens; outline: as §1

Structure (SMILES)	pIC50 [1]	pIC50 [2]	IC90 [3] [µM]	pIC50 [4]	pIC50 [5]
OCCOCn1cnc2c(O)nc(Nc3cc(Cl)cc(Cl)c3)nc21	4.82	4.85			
Oc1cc(Nc2cc(Cl)cc(Cl)c2)nc(O)n1	4.60	4.00	69	4.19	4.60
OCCOCn1cnc2c(Cl)nc(Nc3cc(Cl)cc(Cl)c3)nc21	4.90	4.84			
Nc1nc(O)cc(Nc2ccc(F)c(F)c2)n1	3.94	< 3.70			
Oc1cc(Nc2ccc(Cl)c(F)c2)nc(O)n1	< 3.70	< 3.70			
Nc1nc(O)cc(Nc2cc(Cl)cc(Cl)c2)n1	4.55	4.02	91	3.76	4.55
OC[C@H]1O[C@@H](n2cnc3c(O)nc(Nc4cc(Cl)cc(Cl)c4)nc32)C[C@@H]1O	4.82	4.89			
OC[C@H]1O[C@@H](n2cnc3c(Cl)nc(Nc4cc(Cl)cc(Cl)c4)nc32)C[C@@H]1O	5.10	5.47			
Nc1nc(Nc2cc(Cl)cc(Cl)c2)nc2c1ncn2[C@H]1C[C@H](O)[C@@H](CO)O1	5.07	6.30			
Nc1nc(O)cc(Nc2ccc(Cl)c(F)c2)n1	4.15	3.78			
Nc1nc(O)cc(Nc2cc(F)cc(F)c2)n1	4.20	< 3.70			
Nc1nc(Nc2cc(Cl)cc(Cl)c2)nc2c1ncn2COC(CO)CO	4.32	5.30			
Oc1cc(Nc2cc(F)cc(F)c2)nc(O)n1	< 3.70	< 3.70			
OCC(CO)OCn1cnc2c(O)nc(Nc3cc(Cl)cc(Cl)c3)nc21	4.35	4.38			
Nc1nc(O)cc(Nc2ccc(F)c(Cl)c2)n1	4.70	3.96			
Nc1[nH]c(Nc2cc(Cl)cc(Cl)c2)nc2ncnc1-2	5.10	4.40	16.8	3.60	5.10
Oc1[nH]c(Nc2ccc(Cl)c(Cl)c2)nc2ncnc1-2	4.92	4.22		3.48	4.92
Nc1nc(Nc2cc(Cl)cc(Cl)c2)nc2c1ncn2COCCO	5.10	5.85			
Oc1cc(Nc2cc(F)cc(Cl)c2)nc(O)n1	< 3.70	< 3.70			
Oc1cc(Nc2ccc(Cl)c(Cl)c2)nc(O)n1	4.40	< 3.70		4.35	4.40
Nc1nc(O)cc(Nc2cc(F)cc(Cl)c2)n1	< 3.70	< 3.70			
Nc1nc(Cl)cc(Nc2cc(Cl)cc(Cl)c2)n1	5.33	4.49	18		
Oc1[nH]c(Nc2cc(Cl)cc(Cl)c2)nc2ncnc1-2	4.48	3.40	56	3.85	4.48
Nc1[nH]c(Nc2ccc(Cl)c(Cl)c2)nc2ncnc1-2	5.30	5.47			
Nc1nc(Cl)cc(Nc2ccc(Cl)c(Cl)c2)n1	5.04	4.51	8.7	3.82	5.04
Nc1nc(O)cc(Nc2ccc(Cl)c(Cl)c2)n1	4.60	4.49		3.44	4.60
Oc1cc(Nc2ccc(F)c(Cl)c2)nc(O)n1	3.85	< 3.70			
Oc1cc(Nc2ccc(F)c(F)c2)nc(O)n1	< 3.70	< 3.70			
O=C(O)P(=O)(O)O [FOSCARNET SODIUM]	4.81				
Nc1nc2c(ncn2COC(CO)CO)c(=O)[nH]1 [GANCICLOVIR]	6.30	5.15	2.1		
